Source: PubChem (Sanford-Burnham Center for Chemical Genomics)
Compounds with a hit are over-represented: about 1.6% of the library has one in this group of screens.
TRAIL sens C8: viability loss with TRAIL in NB7+C8 cells, primary screen, TRAIL sensitizer project, cell-based, ATPlite luminescence. inhibition (viability loss, TRAIL sensitization), % at 10 µM. hit rate 1% among 360,000. AID 624354, 2012;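 active means compounds causing at least 50% loss of cell viability in the single-dose screen, relative to plate controls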
PPC-1+TRAIL kill: compounds killing PPC-1 cancer cells with TRAIL present, primary screen, TRAIL potentiator project, ATPLite luminescence, uHTS; PPC-1 cells + TRAIL, ATPLite viability luminescence; cell killing (% activity), % at 4 µM or 5 µM; hit rate 0.41% among 220,000; AID 1443, 2008;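 active means cell killing above 50% in the first pass at 4 µM, then a duplicate retest at 5 µM averaging 50% or more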;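 further: plate controls were cells with TRAIL plus DMSO for no effect and medium-only wells lacking cells for full effect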
FLuc stim CS: FLuc activators, initial screening, artefact control for FLuc-dependent activation tests, biochemical, ATPlite luminescence | Luciferin 4-monooxygenase (Photinus pyralis), P08659 | ATPlite luciferase biochemical, 10 min; 0 = ATP-free wells, 1 = DMSO control | activation factor at 10 µM | 200,000 tested, under 10 active | AID 1027, 2008;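 active means luciferase activation factor, scaled between plate controls, of at least 2 with compound at 10 µM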
Target sequence (P08659 whole entry, looked up): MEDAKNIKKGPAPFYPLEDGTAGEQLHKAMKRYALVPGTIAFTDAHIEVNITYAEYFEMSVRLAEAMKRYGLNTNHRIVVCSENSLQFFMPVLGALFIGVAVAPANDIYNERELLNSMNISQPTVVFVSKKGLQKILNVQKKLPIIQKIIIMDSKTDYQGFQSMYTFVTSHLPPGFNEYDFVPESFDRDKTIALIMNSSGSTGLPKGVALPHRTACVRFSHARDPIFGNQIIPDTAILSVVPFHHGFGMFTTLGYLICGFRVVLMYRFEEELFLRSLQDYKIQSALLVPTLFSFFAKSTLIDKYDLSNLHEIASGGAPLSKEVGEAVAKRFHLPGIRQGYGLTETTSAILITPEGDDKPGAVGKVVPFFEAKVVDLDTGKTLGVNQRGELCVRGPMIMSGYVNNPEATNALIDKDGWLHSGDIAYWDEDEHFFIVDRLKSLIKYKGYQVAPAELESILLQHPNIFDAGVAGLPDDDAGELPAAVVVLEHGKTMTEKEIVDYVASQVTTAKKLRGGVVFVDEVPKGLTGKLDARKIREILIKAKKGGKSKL
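Assay system: Luciferase/luciferin reagent mix; Medium: PBS as buffer for the ATP substrate; Dosing: test compounds dosed from 2 mM stocks in 100% DMSO; Times: 10 min, room temperature; Signal: luminescence from luciferase reaction; Read-out: luciferase activation; Controls: No-ATP low control, compound-free enzyme-plus-ATP high control.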
FLuc inh counter: firefly luciferase enzyme inhibitors, primary screen, artefact control for luciferase-based inhibitor screens, biochemical, luminescence, ATPLite; 10 min; inhibition, % at 10 µM; hit rate 1.5% among 200,000;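 active means inhibition above about 50% when tested at 10 µM, limit read from the data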
Starred values were filed as active, the others as inactive; x = no result shown.

SMILES	TRAIL sens C8	PPC-1+TRAIL kill	FLuc stim CS	FLuc inh counter
CCc1nnc(NC(=O)c2ccc(Cl)nc2)s1	23	27	0.5	53*
CC(C)(C)OC(=O)NCCCCCNC(=O)c1[nH]cnc1C(=O)Nc1cc(Br)ccc1F	58*	x	x	x
Clc1ccc(-n2ncc3c(N4CCCC4)ncnc32)cc1	55*	49	0.3	75*
CC(C)C(NC(=O)c1c(F)cccc1F)C(=O)NCCc1ccc(S(N)(=O)=O)cc1 (configuration not stated)	-10	x	x	x
C=CCONC(=O)c1cc(OCC(F)(F)F)ccc1OCC(F)(F)F	13	15	1.1	-8
CC(C)(C)c1ccc2c(c1)OC(C(=O)N/N=C\c1ccc[nH]1)CO2 (configuration not stated)	61*	x	x	x
Cc1ccc(S(=O)(=O)N/N=C\c2cn(CC(N)=O)c3ccccc23)cc1	-8	x	x	x
CC(C)C(=O)Nc1nc2cc3c(cc2s1)OCCO3	30	29	x	x
CSc1ncccc1C(=O)Nc1cccc(S(=O)(=O)N(C)c2ccccc2)c1	0	x	x	x
C#CCNC(=O)C[C@@H]1C[C@@]2(C(=O)OCC)CCCC=C2N(Cc2ccc3c(c2)OCO3)C1=O	-11	x	x	x
CN(C)S(=O)(=O)c1ccc(-c2csc(N/N=C/c3ccc(O)cc3)n2)cc1	85*	-4	x	x
Nc1nc(-c2ccc3c(c2)CCCC3)cs1	11	29	0.4	58*
COC(=O)c1ccc(N=Nc2ccccc2)cc1	7	11	0.4	60*
COc1oc(C(=O)NC2CCCCC2)c(-c2ccc(Cl)cc2)c1S(=O)(=O)c1ccccc1	89*	x	x	x
Cc1ccc(C2/C=C\CC(NC(=O)OCC3c4ccccc4-c4ccccc43)CC(=O)N2Cc2ccccc2)cc1 (configuration not stated)	16	x	x	x
CC1=CC(=O)C(C(C)C)=C/C1=N/OS(=O)(=O)c1ccccc1	69*	-1	x	x
O=C(COc1ccccc1C(=O)Nc1ccccc1)NCCc1ccccc1	-3	0	0.4	57*
O=C(NC(=S)N1CCCCCC1)c1ccc(Cl)cc1Cl	7	-4	1.1	-6
Cc1ccc(/C=C/C(=O)Nc2ccccc2C(N)=O)cc1	84*	84*	0.1	93*
Cc1nn(CC(=O)NCCCN2CCC(Cc3ccccc3)CC2)c(=O)c2cc(-c3ccccc3)nn12	23	x	x	x
CC1=CC(=C2C(=O)c3ccccc3C2=O)C=C(C)N1Cc1ccco1	35	-16	0.6	38
COCCNC(=O)C1(C)CCN(C(=O)c2ccc(C(F)(F)F)nc2C)C1 (configuration not stated)	-13	x	x	x
CCOC(=O)c1cnc2c(-c3ccc(F)cc3)cnn2c1C(F)(F)F	-2	-2	1	-3
C=C1C(=O)C23CCC4C(C)(C(=O)OC)CCCC4(C)C2CCC1(O)C3 (configuration not stated)	89*	x	x	x
O=C(Nc1nc(-c2ccccc2)cs1)c1ccc(N2CCOCC2)c([N+](=O)[O-])c1	83*	42	1	-5
SMILES	TRAIL sens C8	PPC-1+TRAIL kill	FLuc stim CS	FLuc inh counter
Cc1nc2sccn2c(=O)c1S(=O)(=O)NCC1CCN(Cc2ccccc2Cl)CC1	-5	x	x	x
O=C(/C=C/Nc1ccc(Nc2ccccc2)cc1)c1cccs1	1	1	0.8	17
CCOC(=O)c1ccc2c(c1)n(CC)c(/C=C/N(C)c1ccccc1)[n+]2CC	38	20	1.1	-5
O=C(NC(=S)Nc1ccccn1)c1cncc(Br)c1	10	12	0.4	64*
Cc1cccc(NC(=O)CN(C)C(=O)Cc2ccc(-c3ccccc3)cc2)c1C	-4	x	x	x
COc1ccc(NC(=O)c2nc(S(=O)(=O)Cc3cccc(C)c3)ncc2Cl)c(OC)c1	52*	x	x	x
CC[C@]1(C(=O)OC)[C@H]2C(=O)N(C)C(=O)[C@H]2[C@H]2CN=C(SCc3ccc(OC)cc3)N21	1	x	x	x
Cc1nc(N)nc(N)c1-c1ccc(Cl)c(Cl)c1	82*	x	x	x
Cc1sc(NC(=O)/C=C/c2ccc(C(C)C)cc2)c(C#N)c1C	19	4	1	0
CC(C)(C)OC(=O)N/N=C/c1cccc([N+](=O)[O-])c1	30	31	0.2	79*
CSc1nc2ccc(NC(=O)c3ccccn3)cc2s1	82*	x	x	x
Clc1ccc2c(c1)C1OCCC1C(c1ccco1)N2 (configuration not stated)	21	20	0.5	54*
Cc1ccc(CCC(=O)Nc2ccc(C#N)cc2)o1	-8	x	x	x
CCOC(=O)[C@]12CCCC=C1N(Cc1ccc3c(c1)OCO3)C(=O)[C@H](CC(=O)N1CCCC1)C2	-13	x	x	x
N#Cc1ccccc1S(=O)(=O)N1CCN(C(=O)C2CC(=O)N(c3ccc4c(c3)OCCO4)C2)CC1 (configuration not stated)	-12	x	x	x
O=C(Nc1nnc(SCC(=O)N2CCCc3ccccc32)s1)c1ccccc1	75*	75*	0.1	92*
N/C(=N\OC(=O)CCCc1ccccc1)c1ccccn1	-11	25	0.4	60*
CCCCNC(=O)C1(C)CCCCN1Cc1ccc2ccccc2c1 (configuration not stated)	2	x	x	x
N#Cc1nc(NCC(F)F)nc(Nc2cc(F)cc(F)c2)n1	50*	x	x	x
Cn1c(=O)[nH]c(Nc2ccccc2)c([N+](=O)[O-])c1=O	-3	7	1	-4
CC(C)C(=O)NCCc1nc(-c2ccc(Cl)cc2)no1	6	x	x	x
Cc1nc(N)nc(N)c1CCCc1ccc(Cl)c(Cl)c1	73*	x	x	x
CN(C)CCNC(=O)c1cc2c(s1)-c1ccc(Cl)cc1SC2	97*	x	x	x
CCn1cnc2cc(NC(=O)c3ccco3)ccc21	31	36	0.3	66*
O=C(NC(=S)N1CCN(c2ccc([N+](=O)[O-])cc2)CC1)c1ccccc1F	-2	53*	1	-4
SMILES	TRAIL sens C8	PPC-1+TRAIL kill	FLuc stim CS	FLuc inh counter
Cc1nnc(N2CCOCC2)c2nn(-c3ccccc3)c(C)c12	-11	8	1	-4
Cc1oc2c(c1C(=O)c1ccc(Cl)cc1)C(=O)C(=O)c1ccccc1-2	94*	14	1.1	-10
CCC(C)C(NC(N)=O)C(=O)Nc1ccc(C(=O)OC)cc1 (configuration not stated)	-4	35	1.1	-6
O=c1[nH]c(/C=C/c2ccc(Br)cc2)nc2ccccc12	78*	x	x	x
Cc1ccc(/C=C/C(=O)NC2=NCCS2)cc1	76*	50	0.1	86*
CCc1ccc(-c2cc3c(=O)n(CC(=O)NCc4ccccc4F)ncn3n2)cc1	-5	x	x	x
CC(=O)Nc1cccc(-c2ccnc3c2CC(C(=O)Nc2ccccc2)O3)c1 (configuration not stated)	3	x	x	x
COc1ccc(/C=C(\C#N)C(=O)Nc2cccnc2)cc1	-9	21	0.9	6
Cc1cccc(Nc2nc(-c3cccs3)cs2)n1	8	5	0.7	26
O=C(Nc1nc(=O)c2ccccc2s1)c1ccc(Cl)cc1	67*	29	0.6	43
Cc1cc(OCC(=O)OCC(=O)NCC2CCCO2)ccc1Cl (configuration not stated)	-11	x	x	x
CC1(C)CC(=O)C=C(c2ccccc2-c2ccc3cc[nH]c3c2)C1=O	-18	x	x	x
CCOC(=O)c1cc2c(C)n(-c3ccc(OCC)cc3)c(C)c2ccc1=O	10	18	1	0
CCCCCCN1CCN(C2CN(Cc3ccc(F)cc3)S(=O)(=O)C2)CC1 (configuration not stated)	8	x	x	x
